Measured values from ChEMBL document CHEMBL1955865, “Synthesis of novel spirooxindole derivatives by one pot multicomponent reaction and their antimicrobial activity” (2012).
Values after ≈ are worked out from the molar mass of the structure shown. Active and inactive are the calls of the source. No cut-off for these calls is given here.

Assays:
Staphylococcus aureus [1] = experiment: Antibacterial activity against Staphylococcus aureus MTCC 96 at 10 ug/disc after 24 hrs by disc diffusion assay; format: functional; conditions: MTCC 96, 24 h, read-out: IZ
Procedure, shortened: (§1)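 Streptomycin positive-control discs (10 µg/disc) on Mueller Hinton agar swabbed with bacterial culture (about 10^4 CFU/ml). Discs stood 30 min at room temperature, then plates were incubated 24 h at 37 °C. Zones of inhibition were recorded in mm, and the experiment was repeated twice.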

Salmonella typhimurium [2] = experiment: Antibacterial activity against Salmonella Typhimurium MTCC 1251 at 10 ug/disc after 24 hrs by disc diffusion assay; format: functional, Salmonella enterica subsp. enterica serovar Typhimurium; conditions: Salmonella enterica, MTCC 1251, 24 h; read-out: IZ; procedure, shortened: as §1
Klebsiella pneumoniae [3] = experiment: Antibacterial activity against Klebsiella pneumoniae MTCC 109 at 10 ug/disc after 24 hrs by disc diffusion assay; format: functional; conditions: MTCC 109, 24 h, read-out: IZ; procedure, shortened: as §1
Proteus vulgaris [4] = experiment: Antibacterial activity against Proteus vulgaris MTCC 1771 after 24 hrs by twofold serial dilution method; format: functional; conditions: MTCC 1771, 24 h
Procedure, shortened: (§2)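 Bacteria grown in Mueller Hinton broth for 24 h at 37 °C and diluted to about 10^4 CFU/ml. Compound in 2% DMSO was serially diluted two-fold (1000 to 15.62 µg/ml) in medium in 96-well plates and inoculated. Plates were incubated 24 h at 37 °C. 5 µl of broth was spotted onto MHA, and MIC was taken as the lowest concentration with no visible growth on agar.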

Proteus vulgaris [5] = experiment: Antibacterial activity against Proteus vulgaris MTCC 1771 at 10 ug/disc after 24 hrs by disc diffusion assay; format: functional; conditions: MTCC 1771, 24 h, read-out: IZ; procedure, shortened: as §1
Staphylococcus aureus [6] = experiment: Antibacterial activity against methicillin-resistant Staphylococcus aureus at 10 ug/disc after 24 hrs by disc diffusion assay; format: functional; conditions: read-out: IZ
Procedure, shortened: (§3)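 Streptomycin positive-control discs at 10 μg/disc on Mueller Hinton agar, swabbed with bacteria grown 24 h at 37 °C in MHB and diluted to about 10^4 CFU/ml. Discs stood 30 min at room temperature, then plates were incubated 24 h at 37 °C. Inhibition zones were measured in mm; experiment repeated twice.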

Micrococcus luteus [7] = experiment: Antibacterial activity against Micrococcus luteus at 10 ug/disc after 24 hrs by disc diffusion assay; format: functional; conditions: read-out: IZ; procedure, shortened: as §1
Salmonella typhimurium [8] = experiment: Antibacterial activity against Salmonella Typhimurium MTCC 1251 after 24 hrs by two-fold serial dilution method; format: functional, Salmonella enterica subsp. enterica serovar Typhimurium; conditions: Salmonella enterica, MTCC 1251, 24 h; procedure, shortened: as §2
[9] = tested on: Salmonella enterica subsp. enterica serovar Paratyphi B; experiment: Antibacterial activity against Salmonella paratyphi B after 24 hrs by twofold serial dilution method; format: functional
Procedure, shortened: (§4)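 Broth microdilution in MHB following the standard bacterial reference method. Compound was dissolved in DMSO (2%) and serially diluted two-fold from 1000 to 15.62 µg/ml in 96-well plates, with an inoculum of about 10^4 CFU/ml. Streptomycin and ciprofloxacin were positive controls. After 24 h at 37 °C, 5 µl of broth was subcultured on MHA. MIC was the lowest concentration without visible growth on agar.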

Staphylococcus aureus [10] = experiment: Antibacterial activity against Staphylococcus aureus MTCC 96 after 24 hrs by twofold serial dilution method; format: functional; conditions: MTCC 96, 24 h; procedure, shortened: as §2
[11] = tested on: Salmonella enterica subsp. enterica serovar Paratyphi B; experiment: Antibacterial activity against Salmonella paratyphi B at 10 ug/disc after 24 hrs by disc diffusion assay; format: functional; conditions: read-out: IZ; procedure, shortened: as §3
Klebsiella aerogenes [12] = experiment: Antibacterial activity against Enterobacter aerogenes MTCC 111 at 10 ug/disc after 24 hrs by disc diffusion assay; format: functional; conditions: MTCC 111, 24 h, read-out: IZ; procedure, shortened: as §1
Micrococcus luteus [13] = experiment: Antibacterial activity against Micrococcus luteus after 24 hrs by twofold serial dilution method; format: functional; procedure, shortened: as §2
Staphylococcus aureus [14] = experiment: Antibacterial activity against methicillin-resistant Staphylococcus aureus after 24 hrs by twofold serial dilution method; format: functional; procedure, shortened: as §4
Klebsiella aerogenes [15] = experiment: Antibacterial activity against Enterobacter aerogenes MTCC 111 after 24 hrs by twofold serial dilution method; format: functional; conditions: MTCC 111, 24 h; procedure, shortened: as §2
Klebsiella pneumoniae [16] = experiment: Antibacterial activity against Klebsiella pneumoniae MTCC 109 after 24 hrs by twofold serial dilution method; format: functional; conditions: MTCC 109, 24 h; procedure, shortened: as §2
Proteus vulgaris [17] = experiment: Antibacterial activity against Proteus vulgaris MTCC 1771 at 1000 ug/disc after 24 hrs by disc diffusion assay; format: functional; conditions: MTCC 1771, 24 h, read-out: IZ
Procedure, shortened: (§5)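 Disc diffusion on Mueller Hinton agar. Cultures (about 10^4 CFU/ml) were swabbed on and dried 10 min. Discs loaded at 1000 µg/disc were left 30 min at room temperature for diffusion, with a solvent negative control. Plates were incubated 24 h at 37 °C. Inhibition zones were measured in mm, and the experiment was done twice.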

Candida albicans [18] = experiment: Antifungal activity against Candida albicans MTCC 227 after 48 to 72 hrs by twofold serial dilution method; format: functional
Procedure, shortened: (§6)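 Broth two-fold serial dilution, 1000 to 15.62 µg/ml, with compound dissolved in 2% DMSO, in 96-well plates. Filamentous fungal spores came from 10-day SDA slants at 28 °C, and yeast from SDB grown 48 h at 28 °C. Incubation was 48-72 h at 28 °C. MIC was the lowest concentration with no visible fungal growth.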

[19] = Antifungal activity against Malassezia pachydermatis at 1000 ug/disc after 48 hrs by disc diffusion assay; format: functional
Procedure, shortened: (§7)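 Fungal disc diffusion with inoculum from SDA spores (filamentous) or SDB culture (yeast). Test cultures were swabbed on agar, and discs at 1000 µg/disc were left 30 min at room temperature, with a solvent negative control. Plates were incubated 48 h at 27 °C. Zone of inhibition was measured in mm, and the experiment was repeated twice.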

Micrococcus luteus [20] = experiment: Antibacterial activity against Micrococcus luteus at 1000 ug/disc after 24 hrs by disc diffusion assay; format: functional; conditions: read-out: IZ; procedure, shortened: as §5
Klebsiella aerogenes [21] = experiment: Antibacterial activity against Enterobacter aerogenes MTCC 111 at 1000 ug/disc after 24 hrs by disc diffusion assay; format: functional; conditions: MTCC 111, 24 h, read-out: IZ; procedure, shortened: as §5
Salmonella typhimurium [22] = experiment: Antibacterial activity against Salmonella Typhimurium MTCC 1251 at 1000 ug/disc after 24 hrs by disc diffusion assay; format: functional, Salmonella enterica subsp. enterica serovar Typhimurium; conditions: Salmonella enterica, MTCC 1251, 24 h; read-out: IZ; procedure, shortened: as §5
Botrytis cinerea [23] = experiment: Antifungal activity against Botrytis cinerea at 1000 ug/disc after 48 hrs by disc diffusion assay; format: functional; conditions: read-out: IZ; procedure, shortened: as §7
Staphylococcus aureus [24] = experiment: Antibacterial activity against methicillin-resistant Staphylococcus aureus at 1000 ug/disc after 24 hrs by disc diffusion assay; format: functional; conditions: read-out: IZ
Procedure, shortened: (§8)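 Disc diffusion on Mueller Hinton agar. Bacteria were grown 24 h at 37 °C in MHB and diluted to about 10^4 CFU/ml, swabbed onto plates and dried 10 min. Discs were loaded at 1000 μg/disc and held 30 min at room temperature for diffusion. Solvent served as negative control. After 24 h at 37 °C, inhibition zones were read in mm; run twice.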

Staphylococcus aureus [25] = experiment: Ratio of ciprofloxacin MIC to compound MIC for methicillin-resistant Staphylococcus aureus; format: functional
[26] = tested on: Salmonella enterica subsp. enterica serovar Paratyphi B; experiment: Antibacterial activity against Salmonella paratyphi B at 1000 ug/disc after 24 hrs by disc diffusion assay; format: functional; conditions: read-out: IZ; procedure, shortened: as §8
Salmonella typhimurium [27] = experiment: Ratio of ciprofloxacin MIC to compound MIC for Salmonella Typhimurium MTCC 1251; format: functional, Salmonella enterica subsp. enterica serovar Typhimurium
Micrococcus luteus [28] = experiment: Ratio of ciprofloxacin MIC to compound MIC for Micrococcus luteus; format: functional
Candida albicans [29] = experiment: Antifungal activity against Candida albicans MTCC 227 at 1000 ug/disc after 48 hrs by disc diffusion assay; format: functional; conditions: MTCC 227, 48 h, read-out: IZ; procedure, shortened: as §7
Staphylococcus aureus [30] = experiment: Antibacterial activity against Staphylococcus aureus MTCC 96 at 1000 ug/disc after 24 hrs by disc diffusion assay; format: functional; conditions: MTCC 96, 24 h, read-out: IZ; procedure, shortened: as §5
[31] = Antifungal activity against Malassezia pachydermatis after 48 to 72 hrs by twofold serial dilution method; format: functional; procedure, shortened: as §6
Candida albicans [32] = experiment: Ratio of fluconazole MIC to compound MIC for Candida albicans MTCC 227; format: functional
Klebsiella pneumoniae [33] = experiment: Antibacterial activity against Klebsiella pneumoniae MTCC 109 at 1000 ug/disc after 24 hrs by disc diffusion assay; format: functional; conditions: MTCC 109, 24 h, read-out: IZ; procedure, shortened: as §5
Botrytis cinerea [34] = experiment: Antifungal activity against Botrytis cinerea after 48 to 72 hrs by twofold serial dilution method; format: functional; procedure, shortened: as §6
Staphylococcus aureus [35] = experiment: Ratio of streptomycin MIC to compound MIC for methicillin-resistant Staphylococcus aureus; format: functional

CN[C@@H]1[C@H](O[C@H]2[C@H](O[C@H]3[C@H](O)[C@@H](O)[C@H](N=C(N)N)[C@@H](O)[C@@H]3N=C(N)N)O[C@@H](C)[C@]2(O)C=O)O[C@@H](CO)[C@H](O)[C@H]1O [STREPTOMYCIN]
zone of inhibition at 10 µg/disc (Staphylococcus aureus [1]): 16 mm | zone of inhibition at 10 µg/disc (Salmonella typhimurium [2]): 23 mm | zone of inhibition at 10 µg/disc (Klebsiella pneumoniae [3]): 20 mm | MIC (Proteus vulgaris [4]): 6.25 µg/mL (≈ 10.7 µM) | zone of inhibition at 10 µg/disc (Proteus vulgaris [5]): 22 mm | zone of inhibition at 10 µg/disc (Staphylococcus aureus [6]): 20 mm | zone of inhibition at 10 µg/disc (Micrococcus luteus [7]): 23 mm | MIC (Salmonella typhimurium [8]): 30 µg/mL (≈ 51.6 µM) | MIC [9]: inactive | MIC (Staphylococcus aureus [10]): 6.25 µg/mL (≈ 10.7 µM) | zone of inhibition at 10 µg/disc [11]: 17 mm | zone of inhibition at 10 µg/disc (Klebsiella aerogenes [12]): 22 mm | MIC (Micrococcus luteus [13]): 6.25 µg/mL (≈ 10.7 µM) | MIC (Staphylococcus aureus [14]): > 100 µg/mL | MIC (Klebsiella aerogenes [15]): 25 µg/mL (≈ 43 µM) | MIC (Klebsiella pneumoniae [16]): 6.25 µg/mL (≈ 10.7 µM)

CC(=O)N1C(=O)C2(C3=C(CN2C)C(=O)c2ccccc2C3=O)c2ccccc21 (stereo not drawn)
zone of inhibition at 1000 µg/disc (Proteus vulgaris [17]): 26 mm | MIC (Candida albicans [18]): 31.2 µg/mL (≈ 83.9 µM) | inhibition zone (IZ) [19]: 19 mm | zone of inhibition at 1000 µg/disc (Micrococcus luteus [20]): 22 mm | zone of inhibition at 1000 µg/disc (Klebsiella aerogenes [21]): 21 mm | zone of inhibition at 1000 µg/disc (Salmonella typhimurium [22]): 24 mm | zone of inhibition at 1000 µg/disc (Botrytis cinerea [23]): 15 mm | MIC (Proteus vulgaris [4]): < 15.6 µg/mL | MIC (Salmonella typhimurium [8]): 15.6 µg/mL (≈ 41.9 µM) | zone of inhibition at 1000 µg/disc (Staphylococcus aureus [24]): 16 mm | MIC [9]: < 15.6 µg/mL | Ratio (Staphylococcus aureus [25]): >1.6 | zone of inhibition at 1000 µg/disc [26]: 28 mm | Ratio (Salmonella typhimurium [27]): >6.4 | Ratio (Micrococcus luteus [28]): >6.4 | MIC (Staphylococcus aureus [10]): 31.2 µg/mL (≈ 83.9 µM) | zone of inhibition at 1000 µg/disc (Candida albicans [29]): 18 mm | MIC (Micrococcus luteus [13]): 15.6 µg/mL (≈ 41.9 µM) | MIC (Staphylococcus aureus [14]): 62.5 µg/mL (≈ 168 µM) | zone of inhibition at 1000 µg/disc (Staphylococcus aureus [30]): 18 mm | MIC [31]: 15.6 µg/mL (≈ 41.9 µM) | Ratio (Candida albicans [32]): >3.2 | zone of inhibition at 1000 µg/disc (Klebsiella pneumoniae [33]): 24 mm | MIC (Botrytis cinerea [34]): 125 µg/mL (≈ 336 µM) | MIC (Klebsiella aerogenes [15]): 15.6 µg/mL (≈ 41.9 µM) | MIC (Klebsiella pneumoniae [16]): 15.6 µg/mL (≈ 41.9 µM) | Ratio (Staphylococcus aureus [35]): >1.6
